Results reported in ChEMBL document CHEMBL4000167, “Chlorotheolides A and B, Spiroketals Generated via Diels-Alder Reactions in the Endophytic Fungus Pestalotiopsis theae” (J Nat Prod, 2016).
Active and inactive are the calls of the source. The calls are words filed in the database; no cut-off is given here.

What was measured:
HeLa [1] = experiment: Antiproliferative activity against human HeLa cells at 20 ug/ml after 48 hrs by MTS assay; assay type: functional, cell-based
Outline: (§1)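 Cells seeded at (2−5) × 10^3 per well in 96-well plates and allowed to attach overnight. Medium was then replaced with medium containing test compound by serial dilution from 100 mM DMSO stocks, or 0.1% DMSO, with cisplatin as positive control. Incubation was 48 h at 37 °C in 5% CO2, then MTS was added for 90 min at 37 °C. Absorbance read at 490 nm; triplicate.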

MCF7 = experiment: Antiproliferative activity against human MCF7 cells at 20 ug/ml after 48 hrs by MTS assay; assay type: functional, cell-based; outline: as §1
HeLa [2] = experiment: Induction of autophagy in human HeLa cells assessed as accumulation of membrane vacuoles at 10 uM at 2 hrs by transmission electron microscopic method; assay type: functional, cell-based
Outline: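 HeLa cells treated with 10 μM for 2 h, then washed in PBS, trypsinized and pelleted. Pellets fixed in 4% paraformaldehyde at 4 °C overnight and postfixed in 1% OsO4 in cacodylate buffer for 1 h at RT. They were then dehydrated in ethanol, rinsed in propylene oxide and embedded in Spurr resin. Thin sections examined by TEM.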

HeLa [3] = experiment: Induction of autophagy in human HeLa cells assessed as effect on ratio of SQSTM1/p62 to actin at 20 uM after 2 hrs by immunoblot method relative to control; assay type: functional
Outline: (§2)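 Lysis used Triton X-100/glycerol buffer: 50 mM Tris-HCl pH 7.4, 4 mM EDTA, 2 mM EGTA, 1 mM DTT, 1% Triton X-100, 1% SDS and protease inhibitors. Lysates were run on SDS-PAGE, blotted to PVDF and detected by HRP secondaries with ECL. p62/actin ratio calculated.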

HeLa [4] = experiment: Induction of autophagy in human HeLa cells assessed as effect on ratio of SQSTM1/p62 to actin at 1 uM after 2 hrs by immunoblot method relative to control; assay type: functional; outline: as §2
HeLa [5] = experiment: Induction of autophagy in human HeLa cells assessed as effect on ratio of SQSTM1/p62 to actin at 10 uM after 2 hrs by immunoblot method relative to control; assay type: functional; outline: as §2
HeLa [6] = experiment: Induction of autophagy in human HeLa cells assessed as effect on ratio of LC3-2 to actin at 10 uM after 2 hrs by immunoblot method relative to control; assay type: functional
Outline: (§3)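 Lysis in Tris-HCl pH 7.4 buffer with EDTA, EGTA, DTT, 1% Triton X-100, 1% SDS and protease inhibitors. SDS-PAGE, PVDF transfer, HRP secondary antibodies, ECL detection. LC3-II band expressed as a ratio to actin.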

HeLa [7] = experiment: Induction of autophagy in human HeLa cells assessed as effect on ratio of LC3-2 to actin at 1 uM after 2 hrs by immunoblot method relative to control; assay type: functional; outline: as §3
HeLa [8] = experiment: Induction of autophagy in human HeLa cells assessed as effect on ratio of LC3-2 to actin at 20 uM after 2 hrs by immunoblot method relative to control; assay type: functional; outline: as §3
HeLa [9] = experiment: Induction of autophagy in human HeLa cells assessed as effect on ratio of LC3-2 to actin at 20 uM after 2 hrs in presence of chloroquine by immunoblot method relative to control; assay type: functional; outline: as §3
HeLa [10] = experiment: Induction of autophagy in human HeLa cells assessed as effect on ratio of SQSTM1/p62 to actin at 10 uM after 2 hrs in presence of chloroquine by immunoblot method relative to control; assay type: functional; outline: as §2
HeLa [11] = experiment: Induction of autophagy in human HeLa cells assessed as increase in punctate LC3 accumulation at 10 uM after 2 hrs in presence of chloroquine by immunofluorescence method; assay type: functional, cell-based
Outline: (§4)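 They were fixed in 4% paraformaldehyde and permeabilized in Ca/Mg-free PBS with 0.1% Triton X-100 and 0.5% BSA. Staining used anti-LC3 and Alexa Fluor secondaries, with DAPI mounting. LC3 puncta were counted by fluorescence microscopy.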

HeLa [12] = experiment: Induction of autophagy in human HeLa cells assessed as effect on ratio of LC3-2 to actin at 1 uM after 2 hrs in presence of chloroquine by immunoblot method relative to control; assay type: functional; outline: as §3
HeLa [13] = experiment: Induction of autophagy in human HeLa cells assessed as effect on ratio of SQSTM1/p62 to actin at 20 uM after 2 hrs in presence of chloroquine by immunoblot method relative to control; assay type: functional; outline: as §2
HeLa [14] = experiment: Induction of autophagy in human HeLa cells assessed as effect on ratio of LC3-2 to actin at 10 uM after 2 hrs in presence of chloroquine by immunoblot method relative to control; assay type: functional; outline: as §3
HeLa [15] = experiment: Induction of autophagy in human HeLa cells assessed as effect on ratio of SQSTM1/p62 to actin at 1 uM after 2 hrs in presence of chloroquine by immunoblot method relative to control; assay type: functional; outline: as §2
HeLa [16] = experiment: Induction of autophagy in human HeLa cells assessed as increase in punctate LC3 accumulation at 10 uM after 2 hrs by immunofluorescence method; assay type: functional, cell-based; outline: as §4
HeLa [17] = experiment: Induction of autophagy in human HeLa cells assessed as effect on ratio of SQSTM1/p62 to actin at 15 uM after 2 hrs by immunoblot method relative to control; assay type: functional; outline: as §2

## C=C(C(=O)O)[C@@H](CCCCCCCC)C(=O)O
HeLa [1]
  inhibition: inactive
MCF7
  inhibition: inactive

## COC(=O)C1=CC(OC)=C(Cl)C(=O)C12OC(=O)c1c(O)cc(C)cc1O2 (stereo not given)
HeLa [1]
  inhibition: inactive
MCF7
  inhibition: inactive

## CCCCCCCC1=COC(=O)[C@]12C[C@]1(C(=O)OC)C=C(OC)[C@@]2(Cl)C(=O)[C@]12OC(=O)c1c(O)cc(C)cc1O2
HeLa [2]
  Activity: Active
HeLa [3]
  fold change (FC): 2.84
HeLa [4]
  fold change (FC): 2.76
HeLa [5]
  fold change (FC): 3.61
HeLa [6]
  fold change (FC): 0.79
HeLa [7]
  fold change (FC): 1.03
HeLa [8]
  fold change (FC): 2.9
HeLa [9]
  fold change (FC): 10.86
HeLa [10]
  fold change (FC): 2.19
HeLa [11]
  Activity: Active
HeLa [12]
  fold change (FC): 10.98
HeLa [13]
  fold change (FC): 1.94
HeLa [14]
  fold change (FC): 12.53
HeLa [15]
  fold change (FC): 2.84
HeLa [16]
  Activity: Active

## CCN(CC)CCCC(C)Nc1ccnc2cc(Cl)ccc12 (stereo not given) [CHLOROQUINE]
HeLa [17]
  fold change (FC): 1.8
